Source: PubChem BioAssay AID463172 (The Scripps Research Institute Molecular Screening Center, 2010)

System: HEK293T RORa/G6PC promoter luciferase, 20 h
Test: RORa-driven G6PC promoter inhibitors, potency, late-stage follow-up, counter-screen for RORA inverse agonist project, cell-based, luminescence, dose response (AID 463172)
Summary of the method: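 Assay system: HEK293T cells with RORa, SRC-2 and G6PC-luciferase reporter. Doses: 10-point dilution series, highest nominal dose 10 µM. Schedule: 20 h compound exposure after 24 h bulk transfection. Measured by: luciferase luminescence from G6PC promoter reporter. Control set: DMSO vehicle-treated cells as normalization reference.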

O=S(=O)(Nc1ccc(C(O)(C(F)(F)F)C(F)(F)F)cc1)c1cccs1
IC50: 1400 nM
